Screens (PubChem)
In the library only some 3.7% were active in any assay of this set; here they are far more common.
GPR7 antag – GPR7 receptor antagonists, primary screen, cell-based, fluorescence, single concentration. AID 1861, 2009. Neuropeptides B/W receptor type 1 (Homo sapiens), P48145. inhibition, % at 4.4 µM. 1.1% of 290,000 active. GPR7-expressing cells, fluorescence antagonist assay; in the data active = inhibition above about 16%, passing the limit was not always enough;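 also: cells stimulated with the agonist NPW; 0% = agonist with vehicle and 100% = vehicle without agonist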
Target sequence (P48145 whole entry, looked up): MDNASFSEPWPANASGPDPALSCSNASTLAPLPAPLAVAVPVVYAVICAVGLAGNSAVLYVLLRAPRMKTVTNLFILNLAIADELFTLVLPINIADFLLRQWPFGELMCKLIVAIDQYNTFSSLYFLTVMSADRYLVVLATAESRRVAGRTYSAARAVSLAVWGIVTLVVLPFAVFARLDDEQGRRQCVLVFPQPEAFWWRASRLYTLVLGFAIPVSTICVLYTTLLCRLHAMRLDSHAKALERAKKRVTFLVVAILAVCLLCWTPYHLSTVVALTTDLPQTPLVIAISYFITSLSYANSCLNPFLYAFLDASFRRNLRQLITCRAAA
PGE2 EP2 inh – human EP2 receptor antagonists, primary screen, TR-FRET cAMP, C6 glioma cells; C6 glioma cells expressing human EP2; cells stimulated with saturating PGE2; inhibition, % at 25 µM; 0.52% of 260,000 active; AID 1422, 2008;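 active = percent inhibition above 40 after rounding to a whole number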;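 also: rat C6 glioma host cells with rolipram phosphodiesterase inhibitor present; the protocol text gives 20 µM as final concentration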
Target sequence (P43116 whole entry, looked up): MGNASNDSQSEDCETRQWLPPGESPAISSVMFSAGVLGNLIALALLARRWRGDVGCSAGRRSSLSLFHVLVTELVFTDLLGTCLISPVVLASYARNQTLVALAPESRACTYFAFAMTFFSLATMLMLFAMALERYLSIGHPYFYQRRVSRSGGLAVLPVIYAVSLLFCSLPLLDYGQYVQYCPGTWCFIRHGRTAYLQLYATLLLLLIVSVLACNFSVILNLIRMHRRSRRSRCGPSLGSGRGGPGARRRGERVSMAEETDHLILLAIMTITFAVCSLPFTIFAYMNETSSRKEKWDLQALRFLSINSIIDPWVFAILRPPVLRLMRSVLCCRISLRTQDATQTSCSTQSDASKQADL
OX1R antag-1 – antagonists of human orexin 1 receptor (OX1R); Orexin/Hypocretin receptor type 1 (Homo sapiens), O43613; OX1R-expressing cells, FRET antagonist read-out; inhibition, % at 6.6 µM; 1.8% of 330,000 active; AID 485270, 2010; in the data active = inhibition mostly above about 38%, no sharp cut-off; inactive = mostly below about 40%;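 also: 0% = agonist challenge alone and 100% = reference antagonist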
OX1R antag-2 – OX1R (HCRTR1) antagonists, primary screen, fluorescence, CHO/OX1R cells, Fluo-8 calcium, orexin A; Orexin/Hypocretin receptor type 1 (Homo sapiens), O43613; Fluo-8 calcium fluorescence; inhibition, % at 5 µM; 0.43% of 330,000 active;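 active = inhibition above its plate's threshold, mean inhibition of all tested compounds on the plate plus 3 SD, cut at about 37% in these data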;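 also: 0% = orexin A challenge wells and 100% = SB-334867-A antagonist wells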
EP2 mod – EP2 receptor modulators, cAMP readout, primary screen, cell-based, HTRF cAMP, PGE2 stimulation. induction, % at 25 µM. AID 940, 2007. EP2-expressing cells, cAMP HTRF FRET, PGE2 co-stimulation. Prostaglandin E2 receptor EP2 subtype (Homo sapiens), P43116. 0.83% of 260,000 active;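 active = compounds whose cAMP rise, as percent of the full-agonist control response, exceeds 60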;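 also: rat C6 glioma line stably carrying human EP2 under a CMV promoter; the protocol text gives 20 µM as final concentration; 100% = response of wells given 1 µM PGE2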
CHO parental Ca – ATP-evoked calcium signal inhibitors, parental CHO, primary screen, counter-screen for OX1R antagonist project, cell-based, fluorescence, Fluo-8 calcium dye; inhibition, % at 5.6 µM; parental CHO-K1, ATP-induced calcium, Fluo-8 fluorescence; 0.63% of 330,000 active;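 active = inhibition above that plate's mean sample inhibition plus 3 SD, cut at about 26% in these data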;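 also: 0% = ATP-challenged DMSO wells and 100% = DMSO wells without ATP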
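Measured by: calcium-sensitive Fluo-8 fluorescence / Test system: CHO parental line / Controls: ATP-challenged DMSO wells low, unchallenged DMSO wells high / Measure: % inhibition / Compound: single nominal dose of 5.6 µM per compound / Replicates: single well per compound, no replicates / Reagent: ATP as calcium-mobilizing challenge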
GPR7 antag conf – GPR7 receptor antagonists, confirmation, cell-based, fluorescence, single concentration. inhibition, % at 4.4 µM. shares compounds with GPR7 antag. 52% of 2,400 active. GPR7-expressing cells, calcium fluorescence antagonist mode; in the data active = inhibition above about 24%;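 also: stimulated with the GPR7 agonist NPW; 0% = agonist plus vehicle and 100% = vehicle alone without agonist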
MCHR1 antagonist – MCHR1 antagonists in cells, counter-screen for GPR7 antagonist project, cell-based, fluorescence, human; shares compounds with GPR7 antag; MCHR1-expressing cells, fluorescence antagonist assay; inhibition, % at 4.4 µM; 62% of 2,400 active; in the data active = inhibition above about 22%;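 also: 0% = vehicle with agonist and 100% = vehicle without agonist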
The depositor's hits bear a star; . = no result shown.

SMILES	GPR7 antag	PGE2 EP2 inh	OX1R antag-1	OX1R antag-2	EP2 mod	CHO parental Ca	GPR7 antag conf	MCHR1 antagonist
COc1ccc(OCC(=O)Nc2ccc3c(c2)C(=O)NC3=O)cc1	28.7*	.	36.9	16.0	.	3.7	25.7*	17.1
CCOC(=O)C1(CCOc2ccccc2)CCN(Cc2ccc3c(c2)OCCO3)CC1	6.5	3.3	2.6	-21.4	-25.3	-12.8	.	.
Nc1nc(-c2ccc(F)cc2)cc(C(F)(F)F)n1	4.4	4.3	5.1	3.4	4.3	4.5	.	.
CO[C@H]1/C=C/O[C@@]2(C)Oc3c(C)c(O)c4c(O)c(c(C=NN5CCN(C)CC5)c(O)c4c3C2=O)NC(=O)/C(C)=C\C=C\C(C)[C@H](O)[C@@H](C)[C@@H](O)[C@@H](C)[C@@H](OC(C)=O)[C@@H]1C (stereo partly specified)	.	11.0	.	.	-4.3	.	.	.
CCOC(=O)c1cc(-c2ccc(F)cc2)n(CC(=O)N2CCCC2)c1C	-2.3	16.9	18.0	-32.6	12.1	-29.1	.	.
CC(=O)c1cccc(NS(=O)(=O)c2ccc(C(=O)Nc3ccccc3)cc2)c1	21.5*	.	74.2*	70.1*	.	71.5*	28.9*	49.6*
Cc1cc(Cl)ccc1OC(C)C(=O)N1CCCN(C(=O)C(C)Oc2ccc(Cl)cc2C)CC1 (stereo unspecified)	32.3*	13.0	31.9	13.9	-34.7	-19.2	62.8*	70.8*
CC(=O)Nc1ccc(NC(=O)Nc2ccc3c(c2)N(C)C(=O)CS3)cc1	-6.7	5.8	14.1	-10.7	-47.9	-0.1	.	.
COc1ccc(C2CC(c3cccc(OC)c3)n3nc(N)nc3N2)cc1 (stereo unspecified)	39.3*	8.1	6.2	-3.9	14.6	-9.2	-3.3	-8.8
CCCC(c1nnnn1C1CCCC1)N(Cc1ccco1)Cc1cc2cccc(C)c2[nH]c1=O (stereo unspecified)	.	9.1	.	.	58.4	.	.	.
Cc1cccc(C)c1NC(=O)CNC(=O)C(C)N1CCN(c2cccc(Cl)c2)CC1 (stereo unspecified)	.	.	0.3	-11.1	.	-27.8	.	.
CC(=O)c1ccc(-c2ccc(C(=O)Nc3nc(-c4ccccn4)cs3)o2)cc1	.	.	4.5	18.2	.	1.3	.	.
O=[N+]([O-])c1cccc(NC(=S)Nc2nc(-c3ccccc3Cl)cs2)c1	27.0*	.	31.1	31.2	.	64.3*	42.4*	54.6*
Cc1csc(NC(=O)CCCC(=O)O)c1-c1nc2ccccc2s1	-3.3	7.6	10.0	-6.2	-5.0	-4.5	.	.
Brc1cccc(OCCn2ccnc2)c1	23.6*	10.5	24.2	-11.6	12.2	-8.3	8.7	1.6
Cn1c(SCC(=O)Nc2ccc3c(c2)CCC3)nnc1C1CC1	.	.	8.1	-17.8	.	-18.6	.	.
COc1ccc2[nH]c3c(=O)n(CCCC(=O)NC4CCCCC4C)c(=S)[nH]c3c2c1 (stereo unspecified)	22.0*	.	1.3	-0.6	.	-23.2	-4.2	-2.2
O=C(Nc1nc2c(F)cc(F)cc2s1)C1CCN(C(=O)c2ccc(F)cc2)CC1	.	.	11.2	-16.4	.	-12.2	.	.
COc1ccc(CCNc2nc3ccccc3n3nnnc23)cc1OC	-10.4	15.2	3.2	-28.9	-5.6	-8.1	.	.
CCCC(c1nnnn1Cc1ccco1)N1CCN(c2cc(Cl)ccc2C)CC1 (stereo unspecified)	26.5*	8.3	15.9	4.6	21.5	-9.6	34.7*	50.2*
O=C(O)/C=C/C(=O)Nc1ccc2c(c1)C(=O)c1cc(F)ccc1-2	.	8.1	.	.	30.3	.	.	.
CCCCc1cc(O)c(CCCC)c(O)c1	92.9*	19.0	7.6	102.2*	-44.3	80.2*	92.5*	95.5*
C=CCSc1nsc(NC(=O)Nc2ccc(F)cc2)n1	35.6*	.	70.1*	-1.1	.	50.7*	61.3*	61.0*
Cc1ccc(OCCn2cc(C(=S)N3CCCC3)c3ccccc32)cc1C	27.3*	9.8	-1.7	-9.9	12.5	-14.4	29.1*	67.7*
CC(=O)c1ccc(NC(=O)c2ccc([N+](=O)[O-])o2)cc1	-12.2	.	.	.	.	.	.	.
SMILES	GPR7 antag	PGE2 EP2 inh	OX1R antag-1	OX1R antag-2	EP2 mod	CHO parental Ca	GPR7 antag conf	MCHR1 antagonist
COc1cccc(NC(=O)COC(=O)c2c3c(nc4ccccc24)CCC(C)C3)c1 (stereo unspecified)	39.4*	2.5	36.3*	12.6	-19.6	-3.6	26.5*	63.2*
CCOC(=O)c1sc(C)c2c1NC1(CCCCCC1)NC2=O	0.8	14.7	18.9	-29.6	31.2	-20.9	.	.
COc1cccc(OCc2cc(C(=O)N(C)CCC3CCCCO3)no2)c1 (stereo unspecified)	6.0	.	3.8	-10.3	.	-17.3	.	.
Cc1nc(C#N)c(NCc2ccc3c(c2)OCO3)o1	4.1	16.1	-0.2	-0.6	-3.4	3.1	.	.
COC(=O)C1CCN(C(c2cc(OC)c(OC)c(OC)c2)c2sc3nc(C)nn3c2O)CC1 (stereo unspecified)	22.6*	11.9	3.8	6.6	1.7	5.1	-10.5	2.5
O=C(O)c1ccccc1C(=O)c1ccc(Sc2ccc(Cl)cc2)c([N+](=O)[O-])c1	-9.8	12.9	9.4	-29.7	12.1	-7.1	.	.
Clc1cccc(CN2CCc3c([nH]c4ccccc34)C2)c1Cl	49.9*	.	9.8	-25.4	.	-14.4	47.0*	28.7*
CC[n+]1c(/C=C/c2c[nH]c3ccccc23)ccc2cc(C)ccc21	38.7*	15.3	.	.	-80.0	.	36.9*	80.1*
CC(C)Cc1cc(C(=O)N2CCCC(CO)(Cc3ccc(F)cc3F)C2)n[nH]1 (stereo unspecified)	.	.	9.9	-28.6	.	-28.7	.	7.7
O=C(Cc1cccs1)N(Cc1cccs1)C1(C(=O)NC2CCCC2)CCCCC1	46.9*	8.7	16.1	-6.5	34.4	-7.3	37.5*	50.5*
CCC(C)(C)c1ccc(OCCCC[n+]2ccc(C)cc2)c(C(C)(C)CC)c1	69.0*	14.5	19.5	27.4	-19.9	24.3	74.3*	83.3*
CCCNS(=O)(=O)c1cccc(C(=O)OCc2cc(=O)oc3cc(OC)ccc23)c1	34.1*	.	47.0	54.7*	.	26.5	32.7*	56.7*
Cc1ccc(-c2nn(-c3ccccc3)cc2C(=O)O)o1	-10.8	5.9	7.4	5.6	14.4	-4.9	.	.
